Laboratory results published in ChEMBL document CHEMBL4765392, “Development of coumarine derivatives as potent anti-filovirus entry inhibitors targeting viral glycoprotein” (Eur J Med Chem, 2020).

Columns and labels:
[1] = Inhibition of envelope glycoprotein in HIV pseudotyped Zaire Ebolavirus infected in human A549 cells assessed as reduction in virus entry measured after 48 hrs by luciferase reporter gene assay; type: cell-based; settings: A549, 48 h
Outline: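 A549 cells (5000/well, seeded 24 h prior) incubated 48 h with 3-fold serial compound dilutions premixed with HIV-backbone luciferase pseudovirions bearing EBOV GP. Entry quantified by luciferase signal, normalized to virus-alone cells. IC50 from logistic regression of dose-response curves.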

[2] = Cytotoxicity against human A549 cells assessed as reduction in cell viability by Celltiter-Glo assay; type: cell-based
Outline: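 Low-passage A549 cells seeded at 5000/well 24 h ahead, then exposed for 48 h to 3-fold serial compound dilutions in fresh media without virus. Viability read by CellTiter-Glo luminescence and normalized to medium-only cells. CC50 from logistic regression fit of dose-response curves.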

[3] = system: envelope glycoprotein of Zaire Ebolavirus; assay: Selectivity index, ratio of CC50 for human A549 cells to IC50 for inhibition of envelope glycoprotein in HIV pseudotyped Zaire Ebolavirus infected in human A549 cells assessed as reduction in virus entry; type: toxicity, cell-based; settings: read-out: Ratio CC50/IC50
Outline: (§1)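 IC50 wells also got HIV luciferase pseudovirions bearing MARV GP or EBOV GP, read by luciferase. CC50 wells got fresh media, read by CellTiter-Glo. Both values come from logistic dose-response fits, and the index is CC50 divided by IC50.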

[4] = system: envelope glycoprotein of Marburgvirus; assay: Selectivity index, ratio of CC50 for human A549 cells to IC50 for inhibition of envelope glycoprotein in HIV pseudotyped Marburgvirus infected in human A549 cells assessed as reduction in virus entry; type: toxicity, cell-based; settings: read-out: Ratio CC50/IC50; outline: as §1

With `Cc1c(Cc2ccc(Cl)cc2)c(=O)oc2cc(OCC(O)CN3CCC(C(N)=O)CC3)ccc12` (configuration not stated) the IC50 [1] was 2.5 µM, the CC50 [2] was 40 µM and the selectivity ratio [3] was 16.3. The selectivity ratio [4] was 13.8.

`Cc1c(Cc2ccccc2)c(=O)oc2cc(OCC(O)CNCCc3cccnc3)ccc12` (configuration not stated) showed an IC50 [1] of 1.3 µM, a CC50 [2] of 27.4 µM and a selectivity ratio [3] of 20.5. For the same compound, the selectivity ratio [4] was 16.4.

`Cc1c(Cc2ccc(-c3ccc(C(F)(F)F)cc3)cc2)c(=O)oc2cc(OCC(O)CN3CCC(C(N)=O)CC3)ccc12` (configuration not stated) gave an IC50 [1] of 1.2 µM, a CC50 [2] of over 100 µM and a selectivity ratio [3] of over 85.7. For the same compound, the selectivity ratio [4] was 76.9.

`Cc1c(Cc2ccc(F)cc2Cl)c(=O)oc2cc(OCC(O)CN3CCC(C(N)=O)CC3)ccc12` (configuration not stated) gave an IC50 [1] of 3.1 µM, a CC50 [2] of 90.8 µM and a selectivity ratio [3] of 29. For the same compound, the selectivity ratio [4] was 7.7.

With `Cc1c(Cc2ccc(OC(F)(F)F)cc2)c(=O)oc2cc(OCC(O)CN3CCC(C(N)=O)CC3)ccc12` (configuration not stated) the IC50 [1] was 0.5 µM, the CC50 [2] was 68.2 µM and the selectivity ratio [3] was 136. For the same compound, the selectivity ratio [4] was 56.8.

In the case of `Cc1c(Cc2ccccc2)c(=O)oc2cc(OCC(O)CNCCc3ccccn3)ccc12` (configuration not stated), the IC50 [1] is reported as 3.6 µM, the CC50 [2] is reported as 54.9 µM and the selectivity ratio [3] is reported as 15.6. The selectivity ratio [4] was 9.3.

In the case of `COc1ccc(OC(COc2ccc3c(C)c(Cc4ccccc4)c(=O)oc3c2)CN2CCC(C(N)=O)CC2)cc1` (configuration not stated), the IC50 [1] is reported as 10.5 µM, the CC50 [2] is reported as 94.9 µM and the selectivity ratio [3] is reported as 9.1. The selectivity ratio [4] was 11.9.

With `Cc1c(Cc2ccccc2)c(=O)oc2cc(OCC(O)CNC3CCOCC3)ccc12` (configuration not stated) the IC50 [1] was 2.2 µM, the CC50 [2] was 38.2 µM and the selectivity ratio [3] was 17.4. The selectivity ratio [4] was 17.1.
